From ChEMBL document CHEMBL1671756, “In vitro and in vivo antifungal susceptibilities of the Mucoralean fungus Cunninghamella” (2010)
Active and inactive are the calls of the source. No cut-off for these calls is given here.

Columns and labels:
[1] = tested on: Cunninghamella bertholletiae; test: Antifungal activity against Cunninghamella bertholletiae UTHSC 06-1945 infected in neutropenic OF1 mouse assessed as decreased fungal load in kidney at 0.8 mg/kg, iv qd administered 1 day post infection measured after 4 to 5 days relative to untreated control; assay type: functional, organism-based; design: dose 0.8 mg/kg
In short: (§1)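 Neutropenic male OF1 mice (cyclophosphamide 200 mg/kg i.p. plus 5-fluorouracil 150 mg/kg i.v., day −1) were given 1 × 10⁴ CFU sporangiospores i.v. in 0.2 ml saline. Treatment from 24 h: 0.8 mg/kg i.v. or oral doses once daily; 10 mice per group. Killed at day 5 (day 4 if moribund). About half of brain, lungs and kidneys homogenized in saline; 10-fold dilutions plated on PDA for 24 h at 35°C; log₁₀ CFU/g tissue.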

[2] = tested on: Cunninghamella bertholletiae; test: Antifungal activity against Cunninghamella bertholletiae UTHSC 06-1945 infected in neutropenic OF1 mouse assessed as increase in mouse survival rate at 0.8 mg/kg, iv qd administered 1 day after infection; assay type: functional, organism-based; design: dose 0.8 mg/kg
In short: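 Male OF1 mice (~30 g) were made neutropenic with cyclophosphamide 200 mg/kg i.p. plus 5-fluorouracil 150 mg/kg i.v. 1 day before challenge. Challenge was 1 × 10⁴ CFU sporangiospores in 0.2 ml saline via the lateral tail vein. Mice got ceftazidime 5 mg/day s.c. on days 1–7. Dosing started 24 h post-challenge for 7 days. There were 10 mice/group, observed daily for 20 days. Kaplan-Meier analysis with log-rank test.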

[3] = tested on: Cunninghamella bertholletiae; test: Antifungal activity against Cunninghamella bertholletiae UTSCH 05-2275 infected in diabetic OF1 mouse assessed as decreased fungal load in lung at 0.8 mg/kg, iv qd administered 1 day post infection measured after 4 to 5 days relative to untreated control; assay type: functional, organism-based; design: dose 0.8 mg/kg
In short: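 Diabetic OF1 mice (streptozocin 210 mg/kg i.p.; glucose >250 mg/dl) were infected i.v. with 1 × 10⁵ CFU, with ceftazidime cover. Ten per group were treated from day 1 and killed day 5, or day 4 if moribund. Half-organ homogenates (brain, lung, kidney) in 1 ml saline were serially diluted 10-fold on PDA, incubated 24 h at 35°C, and reported as log₁₀ CFU/g tissue.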

[4] = tested on: Cunninghamella bertholletiae; test: Antifungal activity against Cunninghamella bertholletiae UTHSC 05-2275 infected in diabetic OF1 mouse assessed as increase in mouse survival rate at 40 mg/kg, po qd administered 1 day after infection for 7 days relative to untreated control; assay type: functional, organism-based; design: dose 40 mg/kg
In short: (§2)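 Male OF1 mice made diabetic with streptozocin 210 mg/kg i.p.; blood glucose above 250 mg/dl at day 10 required. Infected i.v. via the tail vein with 1 × 10⁵ CFU sporangiospores in 0.2 ml saline. Ceftazidime 5 mg/day s.c. on days 1–7. Oral once-daily treatment from day 1 for 7 days; 10 mice per group; followed for 20 days; Kaplan-Meier mean survival time, log-rank test.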

[5] = tested on: Cunninghamella bertholletiae; test: Antifungal activity against Cunninghamella bertholletiae UTSCH 05-2275 infected in diabetic OF1 mouse assessed as decreased fungal load in kidney at 80 mg/kg, po qd administered 1 day post infection measured after 4 to 5 days relative to untreated control; assay type: functional, organism-based; design: dose 80 mg/kg
In short: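 Male OF1 mice (mean 30 g) made diabetic with a single i.p. dose of streptozocin 210 mg/kg; blood glucose >250 mg/dl at day 10 qualified. Ceftazidime 5 mg/day s.c. given on days 1–7. Challenge by lateral tail vein with 1 × 10⁵ CFU sporangiospores in 0.2 ml saline. Oral dosing once daily for 7 days, starting 1 day after challenge. Untreated controls. Ten mice per group.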

[6] = tested on: Cunninghamella bertholletiae; test: Antifungal activity against Cunninghamella bertholletiae UTHSC 05-2275 infected in diabetic OF1 mouse assessed as increase in mouse survival rate at 80 mg/kg, po qd administered 1 day after infection for 7 days relative to untreated control; assay type: functional, organism-based; design: dose 80 mg/kg; in short: as §2
[7] = tested on: Cunninghamella bertholletiae; test: Antifungal activity against Cunninghamella bertholletiae UTHSC 05-2275 infected in neutropenic OF1 mouse assessed as decreased fungal load in kidney at 40 mg/kg, po qd administered 1 day post infection measured after 4 to 5 days relative to untreated control; assay type: functional, organism-based; design: dose 40 mg/kg; in short: as §1
[8] = tested on: Cunninghamella bertholletiae; test: Antifungal activity against Cunninghamella bertholletiae FMR-9598 infected in neutropenic OF1 mouse assessed as decreased fungal load in brain at 60 mg/kg, po qd administered 1 day post infection measured after 4 to 5 days relative to untreated control; assay type: functional, organism-based; design: dose 60 mg/kg; in short: as §1
[9] = tested on: Cunninghamella bertholletiae; test: Antifungal activity against Cunninghamella bertholletiae UTHSC 05-2275 infected in neutropenic OF1 mouse assessed as decreased fungal load in brain at 80 mg/kg, po qd administered 1 day post infection measured after 4 to 5 days relative to untreated control; assay type: functional, organism-based; design: dose 80 mg/kg; in short: as §1
[10] = tested on: Cunninghamella bertholletiae; test: Antifungal activity against Cunninghamella bertholletiae UTHSC 06-1945 infected in neutropenic OF1 mouse assessed as decreased fungal load in brain at 60 mg/kg, po qd administered 1 day post infection measured after 4 to 5 days relative to untreated control; assay type: functional, organism-based; design: dose 60 mg/kg; in short: as §1
[11] = tested on: Cunninghamella bertholletiae; test: Antifungal activity against Cunninghamella bertholletiae UTHSC 05-2275 infected in neutropenic OF1 mouse assessed as increase in mouse survival rate at 60 mg/kg, po qd administered 1 day after infection for 7 days relative to untreated control; assay type: functional, organism-based; design: dose 60 mg/kg
In short: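 Male OF1 mice, about 30 g, made neutropenic with cyclophosphamide 200 mg/kg i.p. plus 5-fluorouracil 150 mg/kg i.v. 1 day before challenge. Infected i.v. via the lateral tail vein with 1 × 10⁴ CFU of hemacytometer-counted sporangiospores in 0.2 ml saline. Ceftazidime 5 mg/day s.c. on days 1–7. Oral treatment started 24 h after challenge; 10 mice per group; checked daily for 20 days; Kaplan-Meier mean survival time, log-rank test.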

[12] = tested on: Cunninghamella bertholletiae; test: Antifungal activity against Cunninghamella bertholletiae UTHSC 04-2581 infected in neutropenic OF1 mouse assessed as decreased fungal load in brain at 60 mg/kg, po qd administered 1 day post infection measured after 4 to 5 days relative to untreated control; assay type: functional, organism-based; design: dose 60 mg/kg; in short: as §1
[13] = tested on: Cunninghamella bertholletiae; test: Antifungal activity against Cunninghamella bertholletiae UTHSC 05-2275 infected in neutropenic OF1 mouse assessed as increase in mouse survival rate at 25 mg/kg, po bid administered 1 day after infection for 7 days relative to untreated control

SMILES | Activity [1] | Activity [2] | Activity [3] | Activity [4] | Activity [5] | Activity [6] | Activity [7] | Activity [8] | Activity [9] | Activity [10] | Activity [11] | Activity [12] | Activity [13]
C[C@@H]1[C@H](O)[C@@H](C)/C=C/C=C/C=C/C=C/C=C/C=C/C=C/[C@H](O[C@@H]2O[C@H](C)[C@@H](O)[C@H](N)[C@@H]2O)C[C@@H]2O[C@](O)(C[C@@H](O)C[C@@H](O)[C@H](O)CC[C@@H](O)C[C@@H](O)CC(=O)O[C@H]1C)C[C@H](O)[C@H]2C(=O)O [AMPHOTERICIN B] | Active | inactive | inactive |  |  |  |  |  |  |  |  |  | 
CC[C@@H]([C@H](C)O)n1ncn(-c2ccc(N3CCN(c4ccc(OC[C@@H]5CO[C@@](Cn6cncn6)(c6ccc(F)cc6F)C5)cc4)CC3)cc2)c1=O [POSACONAZOLE] |  |  |  | Active | Active | Active | Active | Active | Active | Active | Active | Active | inactive
